According to PMC8154199 (JACS Au, 2021):

Key:
[1] = CID-ESI-MS stability of heme-drug complexes; format: binding; conditions: 4-heme m/z 960.2; AQ-heme m/z 971.3; CQ-heme m/z 935.4
How it was run: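 Hematin was made fresh from hemin in 50% ammonia. Test compound stock was in ACN or water. Hematin and compound were mixed equimolar at 100 μM in CH3CN/H2O (50:50), then diluted to 50 μM in ACN/H2O/HCOOH (50:50:1). Samples were infused at 5 μL·min–1 into an orthogonal ESI-TOF. CID used capillary exit (cone) voltage 120–400 V in 20 V steps, and adduct stability responses were plotted against voltage.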

P. falciparum strain Dd2 = experiment: Growth inhibition assay with highly synchronized P. falciparum, SYBR green; format: cell-based; conditions: Plasmodium falciparum, DD2, 72 h, read-out: IC50 P. falciparum Dd2
[2] = Probe solubility in aqueous ACN by absorbance kinetics; format: physicochemical; conditions: aqueous ACN solutions (Figure S16)
How it was run: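 Solubility was assessed in 2% ACN by spectrophotometric absorbance kinetics over decreasing test compound concentrations, starting at 20 μM.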

human fibroblasts hMRC-5 = experiment: Toxicity against human fibroblasts hMRC-5; format: cell-based; conditions: Fibroblast, read-out: IC50 hMRC-5

With CCN(CC)CCCC(C)Nc1ccnc2cc(Cl)ccc12 (centres unmarked) [chloroquine, reference compound] the “residual complex at high fragmentor voltage (ion abundance)” value [1] was “did not show a residual covalent adduct” and the IC50 (P. falciparum strain Dd2) was 189 nM.

CN(C)c1ccc2nc3ccc(=[N+](C)C)cc-3sc2c1 [methylene blue, reference compound] showed an IC50 (P. falciparum strain Dd2) of 7 nM.

For C#Cc1ccc(C(=O)C2=C(C)C(=O)c3ccccc3C2=O)cc1 [probe 7], the “solubility sequence, from the less to the most soluble” value [2] was “probe 10 < probe 8 ≈ probe 7 < probe 9”, the IC50 (human fibroblasts hMRC-5) was 20500 nM and the IC50 (P. falciparum strain Dd2) was 1810 ± 302 nM.

C#Cc1ccc(CC2=C(C)C(=O)c3ccccc3C2=O)cc1 [probe 11, 2-(4-ethynylbenzyl)-3-methylnaphthalene-1,4-dione] showed an IC50 (human fibroblasts hMRC-5) of over 64000 nM and an IC50 (P. falciparum strain Dd2) of 49 ± 15 nM.
